Experimental data reported in ChEMBL document CHEMBL1667846, “Optimization of a novel class of benzimidazole-based farnesoid X receptor (FXR) agonists to improve physicochemical and ADME properties” (Bioorg Med Chem Lett, 2011).
In brackets after ≈: the same amount, converted by molar mass.

How the values were obtained:
[1] = Solubility of the compound in 0.05 M phosphate buffer at pH 6.5; type: physicochemical
[2] = Lipophilicity log D of the compound at pH 7.4; type: physicochemical; details: buffer
Outline: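 Lipophilicity measured as log D at pH 7.4.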

[3] = Cmax in C57BL/6 mouse at 4 mg/kg, iv or 10 mg/kg, po; type: ADME, organism-based; details: in vivo
Outline: (§1)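 Male C57BL/6 mice (4 mg/kg iv, 10 mg/kg po) and male Wistar rats (2 mg/kg iv, 5 mg/kg po), single doses. Oral vehicle was 7.5% gelatin in 0.62% aqueous NaCl. Intravenous vehicle was 30% N-methylpyrrolidinone in aqueous 100 mM TRIS buffer pH 8.5. Reported parameters were Cl, Cmax/dose, Vss, AUC/dose, t1/2 and oral bioavailability F.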

[4] = Volume of distribution at steady state in C57BL/6 mouse at 4 mg/kg, iv; type: ADME, organism-based; parameters: dose 4 mg/kg, route intravenous; details: in vivo, read-out: Vdss; outline: as §1
[5] = AUC in C57BL/6 mouse at 4 mg/kg, iv or 10 mg/kg, po; type: ADME, organism-based; details: plasma; outline: as §1
[6] = Oral bioavailability in C57BL/6 mouse at 4 mg/kg, iv or 10 mg/kg, po; type: ADME, organism-based; details: in vivo; outline: as §1
[7] = Cmax in Wistar rat at 2 mg/kg, iv or 5 mg/kg, po; type: ADME, organism-based; details: in vivo; outline: as §1
[8] = Volume of distribution at steady state in Wistar rat at 2 mg/kg, iv or 5 mg/kg, po; type: ADME, organism-based; details: in vivo, read-out: Vdss; outline: as §1
[9] = AUC in Wistar rat at 2 mg/kg, iv or 5 mg/kg, po; type: ADME, organism-based; details: plasma; outline: as §1
[10] = Oral bioavailability in Wistar rat at 2 mg/kg, iv or 5 mg/kg, po; type: ADME, organism-based; details: in vivo; outline: as §1

| SMILES | solubility [1] [µg/mL] | logD [2] | also measured |
| --- | --- | --- | --- |
| COc1ccc(-c2nc3cc(F)c(F)cc3n2[C@H](C(=O)N[C@H]2CC[C@H](C(=O)O)CC2)C2CCCCC2)c(OC)n1 | 465 (≈ 835 µM) | 1.91 | – |
| O=C(N[C@H]1CC[C@H](C(=O)O)CC1)[C@H](C1CCCCC1)n1c(-c2ccc(Cl)cc2)nc2cc(F)c(F)cc21 | 395 (≈ 745 µM) | 2.49 | – |
| O=C(Nc1ccc(-c2nnn[nH]2)cc1F)[C@H](C1CCCCC1)n1c(-c2ccc(Cl)cc2)nc2cc(F)c(F)cc21 | 490 (≈ 866 µM) | 2.96 | – |
| O=C(N[C@H]1CC[C@H](O)CC1)[C@H](C1CCCCC1)n1c(-c2ccc(Cl)cc2)nc2cc(F)c(F)cc21 | 17 (≈ 33.9 µM) | > 4 | – |
| O=C(Nc1ccc(OC2(C(=O)O)CC2)cc1F)[C@H](C1CCCCC1)n1c(-c2ccc(Cl)cc2)nc2cc(F)c(F)cc21 | 280 (≈ 468 µM) | 2.32 | – |
| O=C(NC1CCCCC1)[C@H](C1CCCCC1)n1c(-c2ccc(Cl)cc2)nc2cc(F)c(Cl)cc21 | < 1 | > 4 | – |
| O=C(NC1CCCCC1)[C@H](C1CCCCC1)n1c(-c2ccc(Cl)cc2)nc2cc(F)c(F)cc21 | < 1 | > 4 | – |

Second part, led by results:

| solubility [1] [µg/mL] | logD [2] | SMILES | also measured |
| --- | --- | --- | --- |
| 32 (≈ 59.5 µM) | 2.83 | Cc1cc(C(=O)O)ccc1NC(=O)[C@H](C1CCCCC1)n1c(-c2ccc(Cl)cc2)nc2cc(F)c(F)cc21 | – |
| 51 (≈ 91.3 µM) | 2.98 | O=C(O)c1ccc(NC(=O)[C@H](C2CCCCC2)n2c(-c3ccc(Cl)cc3)nc3cc(F)c(F)cc32)c(Cl)c1 | – |
| 88 (≈ 168 µM) | 3.06 | O=C(O)c1ccc(NC(=O)[C@H](C2CCCCC2)n2c(-c3ccc(Cl)cc3)nc3cc(F)c(F)cc32)cc1 | – |
| 175 (≈ 315 µM) | 2.34 | O=C(O)c1ccc(NC(=O)[C@H](C2CCCCC2)n2c(-c3ccc(Cl)cc3)nc3ccccc32)c(C(F)(F)F)c1 | – |
| 115 (≈ 212 µM) | 2.66 | O=C(O)c1ccc(NC(=O)[C@H](C2CCCCC2)n2c(-c3ccc(Cl)cc3)nc3cc(F)c(F)cc32)c(F)c1 | Cmax/dose [3]: 205 ng/mL; Vd [4]: 1.24 L/kg; AUC [5]: 5430 ng·h/mL; bioavailability [6]: 33%; Cmax/dose [7]: 270 ng/mL; Vd [8]: 0.62 L/kg; AUC [9]: 3030 ng·h/mL; bioavailability [10]: 59% |
